The target in one data set is Acetylcholinesterase (Homo sapiens, UniProt P22303). Description: Inhibition of human acetylcholinesterase using acetylthiocholine as substrate by spectrophotometry. A digest of the protocol: (§1)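 Human AChE and BChE were commercial enzymes. Substrate was 1 mM acetylthiocholine for AChE and 1 mM butyrylthiocholine for BChE.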
Data set [1] deals with T1, Liver carboxylesterase 1 (Oryctolagus cuniculus, UniProt P12337).
T1 sequence (P12337 whole entry): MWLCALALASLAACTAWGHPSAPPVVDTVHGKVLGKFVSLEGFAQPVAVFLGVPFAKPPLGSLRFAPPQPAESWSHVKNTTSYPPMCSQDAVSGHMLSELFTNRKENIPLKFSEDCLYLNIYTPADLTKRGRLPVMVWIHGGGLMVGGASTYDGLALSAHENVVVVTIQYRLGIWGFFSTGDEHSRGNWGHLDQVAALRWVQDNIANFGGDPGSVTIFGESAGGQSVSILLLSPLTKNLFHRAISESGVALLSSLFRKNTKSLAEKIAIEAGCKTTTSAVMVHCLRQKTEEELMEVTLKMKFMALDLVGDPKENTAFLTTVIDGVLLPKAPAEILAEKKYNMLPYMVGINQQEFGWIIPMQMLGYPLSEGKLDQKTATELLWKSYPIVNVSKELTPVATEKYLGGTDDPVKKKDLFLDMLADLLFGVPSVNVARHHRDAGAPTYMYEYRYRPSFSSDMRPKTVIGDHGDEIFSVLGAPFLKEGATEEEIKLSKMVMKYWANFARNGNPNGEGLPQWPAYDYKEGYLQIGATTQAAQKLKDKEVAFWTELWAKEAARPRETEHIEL
Kind of data set: Inhibition of rabbit liver carboxylesterase using o-nitrophenyl acetate as substrate after for 5 mins by spectrophotometry. The essentials: (§2)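 hCE1 and rabbit liver CE were purified from baculovirus-infected Spodoptera frugiperda cells, with 3 mM o-nitrophenyl acetate as substrate. A4₂₀ was read every 15 s for 5 min versus no-inhibitor wells. Screening was at 100 μM; compounds giving >50% reduction were rescreened from 1 pM to 100 μM. Ki came from fitting a partial-inhibition (α, β) model.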

For data set [2], the target named is T2, Cocaine esterase (Homo sapiens, UniProt O00748).
T2 sequence (O00748 whole entry): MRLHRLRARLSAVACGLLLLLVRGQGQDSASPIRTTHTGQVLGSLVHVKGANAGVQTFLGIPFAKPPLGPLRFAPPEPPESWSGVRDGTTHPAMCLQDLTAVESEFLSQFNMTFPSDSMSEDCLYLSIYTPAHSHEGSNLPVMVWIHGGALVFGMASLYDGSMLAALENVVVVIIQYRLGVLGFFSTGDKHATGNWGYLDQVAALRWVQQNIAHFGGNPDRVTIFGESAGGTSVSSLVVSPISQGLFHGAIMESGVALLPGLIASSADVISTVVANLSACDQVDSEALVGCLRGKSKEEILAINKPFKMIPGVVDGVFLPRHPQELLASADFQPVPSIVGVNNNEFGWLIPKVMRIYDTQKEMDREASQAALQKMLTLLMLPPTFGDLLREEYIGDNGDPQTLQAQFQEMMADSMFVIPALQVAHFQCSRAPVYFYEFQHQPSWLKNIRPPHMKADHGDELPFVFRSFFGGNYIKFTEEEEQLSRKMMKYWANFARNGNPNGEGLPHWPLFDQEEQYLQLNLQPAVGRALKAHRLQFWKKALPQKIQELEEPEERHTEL
Description: Inhibition of human intestinal carboxylesterase using o-nitrophenyl acetate as substrate after 5 mins by spectrophotometry.

Data set [3] has as its target T3, Liver carboxylesterase 1 (Homo sapiens, UniProt P23141).
T3 sequence (P23141 whole entry): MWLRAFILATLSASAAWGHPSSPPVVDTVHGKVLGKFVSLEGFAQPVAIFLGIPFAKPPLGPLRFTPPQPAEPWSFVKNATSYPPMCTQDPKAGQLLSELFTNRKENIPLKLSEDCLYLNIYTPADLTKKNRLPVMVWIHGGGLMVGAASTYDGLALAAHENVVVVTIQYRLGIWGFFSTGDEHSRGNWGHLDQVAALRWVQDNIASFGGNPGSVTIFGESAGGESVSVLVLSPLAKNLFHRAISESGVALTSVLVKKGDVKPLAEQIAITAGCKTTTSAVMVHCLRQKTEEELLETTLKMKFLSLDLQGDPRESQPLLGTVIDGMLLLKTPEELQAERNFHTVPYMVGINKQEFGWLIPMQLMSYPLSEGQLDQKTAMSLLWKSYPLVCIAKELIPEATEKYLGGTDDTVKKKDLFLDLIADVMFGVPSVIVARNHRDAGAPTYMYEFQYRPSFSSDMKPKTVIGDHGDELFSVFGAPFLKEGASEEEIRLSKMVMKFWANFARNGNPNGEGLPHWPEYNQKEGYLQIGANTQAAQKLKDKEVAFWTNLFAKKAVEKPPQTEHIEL
Description: Inhibition of human liver carboxylesterase1 using o-nitrophenyl acetate as substrate after 5 mins by spectrophotometry. A digest of the protocol: as §2

Data set [4] is described as follows: Stability of the compound assessed as hydrolysis liberating thiophenol in aqueous solution at pH 7.4 after 5 mins. The data set is classed as physicochemical. As to conditions: buffer, pH 7.4, 5 min. Also noted: scale not given: the % may be the effect or the level left. The essentials:
(§3)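 Compound at 200 μM in 50 mM Hepes pH 7.4, held 1, 5 or 20 min at rt or 37°C, with or without CE. Reactions were stopped with acetonitrile. Products were identified by reverse-phase HPLC with UV detection against phenol/thiophenol/aniline marker standards and no-enzyme samples.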

For another data set, the target named is Cholinesterase (Homo sapiens, UniProt P06276). Description: Inhibition of human butyrylcholinesterase using butyrylthiocholine as substrate by spectrophotometry. The essentials: as §1
Chain of Cholinesterase (P06276 whole entry): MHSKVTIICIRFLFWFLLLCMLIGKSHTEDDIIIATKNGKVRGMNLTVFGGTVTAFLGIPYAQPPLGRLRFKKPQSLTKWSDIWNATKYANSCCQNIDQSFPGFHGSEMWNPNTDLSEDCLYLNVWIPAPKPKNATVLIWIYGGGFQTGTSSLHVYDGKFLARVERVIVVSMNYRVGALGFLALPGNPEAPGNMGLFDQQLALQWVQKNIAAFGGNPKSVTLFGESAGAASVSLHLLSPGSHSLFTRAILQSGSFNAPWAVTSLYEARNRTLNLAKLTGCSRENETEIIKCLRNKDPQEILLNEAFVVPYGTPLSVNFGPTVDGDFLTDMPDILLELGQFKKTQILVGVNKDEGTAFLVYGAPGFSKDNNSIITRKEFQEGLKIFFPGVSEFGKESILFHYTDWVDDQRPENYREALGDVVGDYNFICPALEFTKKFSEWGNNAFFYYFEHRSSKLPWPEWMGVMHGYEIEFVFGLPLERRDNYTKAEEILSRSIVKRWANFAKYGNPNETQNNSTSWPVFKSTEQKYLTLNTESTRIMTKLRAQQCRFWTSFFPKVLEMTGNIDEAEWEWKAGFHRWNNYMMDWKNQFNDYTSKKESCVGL
In a further data set the test system is U373 MG. Kind of data set: Reduction of CPT-11 induced cytotoxicity against human U373MG cells at 10 uM pre-incubated for 1 hr measured after 4 days in drug free medium by coulter counter. The data set is classed as functional, cell-based. The settings on record: U-373MG ATCC. The essentials: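 U373MG cells expressing hiCE were plated at 50,000 cells/well and left to adhere overnight. They got 1 h pre-incubation with 10 μM inhibitor, then 2 h with inhibitor plus CPT-11 (0–100 μM). Cells were washed, grown 4 days drug-free and Coulter-counted. Runs were in triplicate against no-inhibitor controls, and IC50 came from survival curves.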

Data set [5] is described as follows: Cytotoxicity against human U373MG cells expressing human intestinal carboxylesterase after 4 days in drug free medium by coulter counter. The settings on record: U373 MG, 96 h. The data set is classed as functional, cell-based, U-373MG ATCC.
A short description of data set [6]: Cytotoxicity against human U373MG cells expressing human intestinal carboxylesterase after 4 days in drug free medium by coulter counter in presence of CPT-11. The data set is classed as functional, cell-based, U-373MG ATCC. As to conditions: U373 MG, 96 h. A digest of the protocol: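 U373MG cells stably expressing hiCE, seeded at 50,000 cells/well and left to adhere overnight. Cells were pre-incubated 1 h with inhibitor (10 μM), then exposed 2 h to inhibitor plus CPT-11 (0–100 μM). After washing, cells grew 4 days (~3 doublings) in drug-free medium and were counted. Runs were in triplicate, with survival compared to inhibitor-free controls. IC50 was taken from survival curves.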

Data set [7] can be described thus: Stability of the compound assessed as hydrolysis liberating phenol in aqueous solution at pH 7.4 after 5 mins. The data set is classed as physicochemical. As to conditions: read-out: Activity. The essentials: as §3
In data set [8] the target is T2, Cocaine esterase. Description: Inhibition of human intestinal carboxylesterase assessed as hydrolysis of CPT-11 after 5 mins by HPLC.
The target of data set [9] is T4, intestinal carboxylesterase (cocaine esterase) (Homo sapiens, UniProt O00748).
T4 sequence (O00748 whole entry): T2 sequence (O00748 whole entry)
Description: Inhibition of intestinal carboxylesterase in human U373MG cells using 4-methylumbelliferone acetate as substrate at 10 uM after 1 hrs pre-incubation by fluorimetry. The data set is classed as cell-based, U-373MG ATCC. The settings on record: U373MG cells with intestinal carboxylesterase, probe 4-methylumbelliferone acetate.

Activity calls are given as the source filed them. The calls are words filed in the database; no cut-off is given here.

Chain of Acetylcholinesterase (P22303 whole entry): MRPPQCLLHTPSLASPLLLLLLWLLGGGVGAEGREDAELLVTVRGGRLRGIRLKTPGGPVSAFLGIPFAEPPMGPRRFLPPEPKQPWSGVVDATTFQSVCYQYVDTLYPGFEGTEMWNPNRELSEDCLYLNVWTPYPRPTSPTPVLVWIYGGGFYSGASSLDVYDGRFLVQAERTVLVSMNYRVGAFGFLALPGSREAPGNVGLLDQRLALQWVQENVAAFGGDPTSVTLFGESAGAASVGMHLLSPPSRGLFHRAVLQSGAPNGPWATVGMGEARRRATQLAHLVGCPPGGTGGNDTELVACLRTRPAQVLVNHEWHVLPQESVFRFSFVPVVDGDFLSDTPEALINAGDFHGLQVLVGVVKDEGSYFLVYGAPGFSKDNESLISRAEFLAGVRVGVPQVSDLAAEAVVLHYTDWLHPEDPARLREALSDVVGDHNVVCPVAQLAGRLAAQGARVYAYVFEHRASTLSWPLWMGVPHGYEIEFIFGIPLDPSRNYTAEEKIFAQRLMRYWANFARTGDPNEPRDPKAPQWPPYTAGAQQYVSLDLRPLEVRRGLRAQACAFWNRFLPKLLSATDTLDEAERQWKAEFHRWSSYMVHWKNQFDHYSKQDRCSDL

A word on the Ki: it is a dissociation constant, usually derived from enzyme kinetics or from competition with a known ligand. As to `O=C(Sc1ccccc1)C(=O)Sc1ccccc1`, the Ki at Acetylcholinesterase, at Liver carboxylesterase 1 [1], at Cocaine esterase [2], at Liver carboxylesterase 1 [3] and on Cholinesterase was more than 100 µM in each case. Moreover, in data set [4], the Activity was more than 40%.

With `O=C(C(=O)C(Br)c1ccccc1)C(Br)c1ccccc1` (stereo not given), the figures for the Ki at Acetylcholinesterase, on Liver carboxylesterase 1 [3] and on Cholinesterase were more than 100 µM, 0.107 µM and more than 100 µM, respectively.

Usually IC50 stands for the concentration needed to halve the response being measured. For the compound `CCCCCCC(=O)C(=O)CCCCCC`, the Ki at Acetylcholinesterase was more than 100 µM; at Liver carboxylesterase 1 [3], 0.0048 µM; on Cholinesterase it was more than 100 µM. Moreover, the outcome with U373 MG was inactive. Also, the figures for the IC50 in data set [5] and in data set [6] were more than 100 µM and 4 µM, respectively.

`O=C(Oc1ccccc1)C(=O)Oc1ccccc1` [DIPHENYL ETHANEDIOAT]: the Ki on Acetylcholinesterase, on Liver carboxylesterase 1 [1], on Cocaine esterase [2], at Liver carboxylesterase 1 [3] and on Cholinesterase was more than 100 µM each time. Moreover, the degraded at 5 min in [7] is more than 40%.

Take `CCCCCCCCC(=O)C(=O)CCCCCCCC`: the Ki at Acetylcholinesterase is more than 100 µM; on Liver carboxylesterase 1 [3] it was 0.00084 µM; at Cholinesterase, more than 100 µM.

With `CCCC(=O)C(=O)CCC`, the Ki at Acetylcholinesterase was more than 100 µM; at Liver carboxylesterase 1 [1], 17.8 µM; at Liver carboxylesterase 1 [3] it was 8.06 µM; on Cholinesterase, more than 100 µM.

Consider `O=C(Nc1ccccc1)C(=O)Nc1ccccc1`, for which the Ki on Acetylcholinesterase, at Liver carboxylesterase 1 [1], on Cocaine esterase [2], at Liver carboxylesterase 1 [3] and on Cholinesterase was more than 100 µM throughout.

`CCC(=O)C(=O)CC`: the Ki on Acetylcholinesterase, at Liver carboxylesterase 1 [1], on Cocaine esterase [2], on Liver carboxylesterase 1 [3] and on Cholinesterase was more than 100 µM each time.

As to `O=C(Cc1ccccc1)C(=O)C(Br)c1ccccc1` (stereo not given), the Ki on Acetylcholinesterase was more than 100 µM; on Liver carboxylesterase 1 [1], 3.68 µM; at Liver carboxylesterase 1 [3] it was 2.63 µM; on Cholinesterase, more than 100 µM.

Turning to `CCCCCCC(=O)C(=O)c1ccccc1`, the Ki is more than 100 µM at Acetylcholinesterase, 0.0281 µM on Liver carboxylesterase 1 [1], 0.00219 µM at Liver carboxylesterase 1 [3] and more than 100 µM at Cholinesterase. In addition, the IC50 in [5] is more than 100 µM; in data set [6] it was 10.2 µM.

Broadly, the inhibition is the change of the read-out against control, counted positive when it falls. As to `CCC(=O)C(=O)c1ccccc1`, the Ki on Cocaine esterase [8] is 2.01 µM; at Acetylcholinesterase, more than 100 µM; on Liver carboxylesterase 1 [1], 12.5 µM; at Cocaine esterase [2], 2.42 µM; at Liver carboxylesterase 1 [3] it was 1.55 µM; at Cholinesterase, more than 100 µM. Also, in data set [9], the inhibition at 1 h, 10 µM was 70.3%.

On to `CCCCCC(=O)C(=O)CCCCC`, for which the Ki was more than 100 µM at Acetylcholinesterase, 0.003 µM at Liver carboxylesterase 1 [3] and more than 100 µM on Cholinesterase.

In the case of `O=C(C(=O)C1CCCCC1)C1CCCCC1`, the Ki on Liver carboxylesterase 1 [1] was determined as 0.027 µM; on Cocaine esterase [2] it was 0.072 µM; on Liver carboxylesterase 1 [3], 0.005 µM.

With `CCCCCCCC(=O)C(=O)CCCCCCC`, the Ki on Acetylcholinesterase is more than 100 µM; at Liver carboxylesterase 1 [3] it was 0.0076 µM; at Cholinesterase, more than 100 µM.

For the compound `O=C(Cc1ccccc1)C(=O)Cc1ccccc1`, the Ki on Acetylcholinesterase is more than 100 µM; at Liver carboxylesterase 1 [1], more than 100 µM; on Cocaine esterase [2], 21.6 µM; on Liver carboxylesterase 1 [3] it was 3.08 µM; at Cholinesterase it was more than 100 µM.

On to `CCc1c2c(nc3ccc(OC(=O)N4CCC(N5CCCCC5)CC4)cc13)-c1cc3c(c(=O)n1C2)COC(=O)[C@]3(O)CC`, for which the IC50 in [5] was 3.6 µM.

Regarding `O=C(C(=O)c1ccccc1)c1ccccc1` [BENZIL], the IC50 is more than 100 µM in [5] and 22.9 µM in data set [6].

Regarding `CCCCC(=O)C(=O)c1ccccc1`, the Ki at Acetylcholinesterase was more than 100 µM; on Liver carboxylesterase 1 [3], 0.0261 µM; at Cholinesterase it was more than 100 µM.

For the compound `CCCCC(=O)C(=O)CCCC`, the Ki at Acetylcholinesterase was more than 100 µM; at Liver carboxylesterase 1 [3], 0.0466 µM; at Cholinesterase it was more than 100 µM.

For `CCCCCC(=O)C(=O)c1ccccc1`, the Ki on Acetylcholinesterase is more than 100 µM; on Liver carboxylesterase 1 [1] it was 0.11 µM; on Liver carboxylesterase 1 [3], 0.00665 µM; on Cholinesterase it was more than 100 µM.

Consider `CCCC(=O)C(=O)c1ccccc1`, for which the Ki on Acetylcholinesterase was more than 100 µM; at Liver carboxylesterase 1 [3], 0.102 µM; at Cholinesterase, more than 100 µM.

The record behind these values is ChEMBL document CHEMBL1811796, “Requirements for mammalian carboxylesterase inhibition by substituted ethane-1,2-diones” (Bioorg Med Chem, 2011).
